{"data": "Measurements pooled from the literature", "note": "Compare with care: the assays were run in different laboratories."}
{"Compound": "C#CC[C@]1(O)C[C@@H]2c3cc(OCc4cc(C)cc(C)c4)c(OCc4cc(C)cc(C)c4)cc3CCN2[C@@H](C)C1", "target or system": "ASPC1", "test": "cell growth or viability, MTT", "endpoint": "IC50", "result": "0.791 µM"}
{"Compound": "Cc1cc(Nc2ncc(Cl)c(Nc3ccccc3S(=O)(=O)C(C)C)n2)c(OC(C)C)cc1C1CCNCC1", "target or system": "KARPAS-299", "test": "cell growth or viability, MTT", "setting": "0.02058 µg/mL, 72 h", "endpoint": "inhibition", "result": "22.4%"}
{"Compound": "COc1cc(Nc2nccc(-c3cnn4nc(OC)ccc34)n2)cc(C(F)(F)F)c1", "target or system": "HEC-1-A", "test": "cell growth or viability, ATP luminescence", "endpoint": "IC50", "result": "1 µM"}
{"Compound": "COc1ccc(S(=O)(=O)c2ccc(OC)c(OC)c2OC)cc1", "test": "tubulin polymerisation, inhibitor, absorbance", "setting": "pH 6.6", "endpoint": "IC50", "result": "> 40 µM"}
{"Compound": "CCOC(=O)c1nc2ccccc2c(=O)n1Cc1cn(-c2cccc(F)c2)nn1", "target or system": "Nakaseomyces glabratus", "test": "microbial growth, broth dilution", "system": "ATCC90030", "setting": "24 h", "endpoint": "IC50", "result": "365 µg/mL"}
{"Compound": "C[C@@H](Oc1cc(-c2cnn(C3CCNCC3)c2)cnc1N)c1c(Cl)ccc(F)c1Cl", "target or system": "KARPAS-299", "test": "cell growth or viability, MTT", "setting": "0.2 µg/mL, 72 h", "endpoint": "inhibition", "result": "75.5%"}
{"Compound": "Cc1cc(C)cc(COc2cc3c(cc2OCc2cc(C)cc(C)c2)C2CC(O)(Cc4cn(CCCCCCOc5ccc6c(c5)C(=O)N(C5CCC(=O)NC5=O)C6=O)nn4)CC(C)N2CC3)c1 (stereo not drawn)", "target or system": "ASPC1", "test": "cell growth or viability, MTT", "endpoint": "IC50", "result": "0.89 µM"}
{"Compound": "COc1ccc([S+]([O-])c2ccc(C)cc2)c(OC)c1OC (stereo not drawn)", "test": "tubulin polymerisation, inhibitor, absorbance", "setting": "pH 6.6", "endpoint": "IC50", "result": "> 40 µM"}
{"Compound": "O=C(O)c1nc2ccccc2c(=O)n1Cc1cn(-c2ccccc2F)nn1", "target or system": "Nakaseomyces glabratus", "test": "microbial growth, broth dilution", "system": "ATCC90030", "setting": "24 h", "endpoint": "IC50", "result": "174 µg/mL"}
{"Compound": "Cc1cc(C)cc(COc2cc3c(cc2OCc2cc(C)cc(C)c2)[C@H]2C[C@](O)(Cc4cn(CCc5ccccc5)nn4)C[C@H](C)N2CC3)c1", "target or system": "ASPC1", "test": "cell growth or viability, MTT", "endpoint": "IC50", "result": "0.794 µM"}
{"Compound": "CC(C)C[C@H](NC(=O)[C@H](Cc1ccccc1)NC(=O)c1cnccn1)B(O)O", "target or system": "RERF-LC-MS", "test": "cell growth or viability, ATP luminescence", "endpoint": "IC50", "result": "0.02 µM"}
{"Compound": "Cc1cc(C)cc(COc2cc3c(cc2OCc2cc(C)cc(C)c2)[C@H]2C[C@](O)(Cc4cn(CCc5ccc(N)cc5)nn4)C[C@H](C)N2CC3)c1", "target or system": "ASPC1", "test": "cell growth or viability, MTT", "endpoint": "IC50", "result": "0.568 µM"}
{"Compound": "COc1ccc(S(=O)(=O)c2ccc(C)cc2)c(OC)c1OC", "test": "tubulin polymerisation, inhibitor, absorbance", "setting": "pH 6.6", "endpoint": "IC50", "result": "> 40 µM"}
{"Compound": "COc1ccc(Cn2cc(C[C@@]3(O)C[C@@H]4c5cc(OCc6cc(C)cc(C)c6)c(OCc6cc(C)cc(C)c6)cc5CCN4[C@@H](C)C3)nn2)cc1", "target or system": "ASPC1", "test": "cell growth or viability, MTT", "endpoint": "IC50", "result": "1.28 µM"}
{"Compound": "C[C@@H]1[C@H](O)[C@@H](C)/C=C/C=C/C=C/C=C/C=C/C=C/C=C/[C@H](O[C@@H]2O[C@H](C)[C@@H](O)[C@H](N)[C@@H]2O)C[C@@H]2O[C@](O)(C[C@@H](O)C[C@@H](O)[C@H](O)CC[C@@H](O)C[C@@H](O)CC(=O)O[C@H]1C)C[C@H](O)[C@H]2C(=O)O", "target or system": "Cryptococcus neoformans", "test": "microbial growth", "system": "ATCC90113", "endpoint": "IC50", "result": "0.75 µg/mL"}
